{"source": "ChEMBL document CHEMBL5030509", "about": "“A Crowding Barrier to Protein Inhibition in Colloidal Aggregates” (J Med Chem, 2021)", "key": {"Bacteria [1]": {"system": "Bacteria", "assay": "Inhibition of bacterial AmpC beta-lactamase at 5 uM preincubated for 5 min followed by CENTA chromogenic substrate addition by spectrophotometric method relative to control", "summary_of_the_method": "(§1)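 AmpC β-lactamase mixed with colloidal aggregator in 50 mM KPi pH 7 at room temperature, mixed by pipetting, incubated 30 s–15 min. Then 70 μM CENTA added and absorbance followed at 405 nm for 150 s. % activity is the initial rate relative to an aggregator-free control. T90 is the incubation time to reach 10% activity.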"}, "Bacteria [2]": {"system": "Bacteria", "assay": "Inhibition of bacterial AmpC beta-lactamase at 5 uM preincubated for 2 mins followed by CENTA chromogenic substrate addition by spectrophotometric method relative to control", "summary_of_the_method": "as §1"}, "Bacteria [3]": {"system": "Bacteria", "assay": "Inhibition of bacterial AmpC beta-lactamase at 5 uM preincubated for 1 min followed by CENTA chromogenic substrate addition by spectrophotometric method relative to control", "summary_of_the_method": "as §1"}, "Bacteria [4]": {"system": "Bacteria", "assay": "Inhibition of bacterial AmpC beta-lactamase at 10 uM using 2 nM of enzyme preincubated for 30 sec followed by CENTA chromogenic substrate addition by spectrophotometric assay relative to control", "summary_of_the_method": "as §1"}, "Bacteria [5]": {"system": "Bacteria", "assay": "Inhibition of bacterial AmpC beta-lactamase at 10 uM using 2 nM of enzyme preincubated for 5 mins followed by CENTA chromogenic substrate addition by spectrophotometric assay relative to control", "summary_of_the_method": "as §1"}, "Bacteria [6]": {"system": "Bacteria", "assay": "Inhibition of bacterial AmpC beta-lactamase at 10 uM using 10 nM of enzyme preincubated for 30 sec followed by CENTA chromogenic substrate addition by spectrophotometric assay relative to control", "summary_of_the_method": "as §1"}, "Bacteria [7]": {"system": "Bacteria", "assay": "Inhibition of bacterial AmpC beta-lactamase at 10 uM of 10 nM of enzyme preincubated for 5 min followed by CENTA chromogenic substrate addition by spectrophotometric assay relative to control", "parameters": "scale not given: the % may be the effect or the level left", "summary_of_the_method": "as §1"}, "[8]": {"target": "T1, Malate dehydrogenase, mitochondrial (Homo sapiens) (UniProt P40926)", "T1 sequence (whole entry)": "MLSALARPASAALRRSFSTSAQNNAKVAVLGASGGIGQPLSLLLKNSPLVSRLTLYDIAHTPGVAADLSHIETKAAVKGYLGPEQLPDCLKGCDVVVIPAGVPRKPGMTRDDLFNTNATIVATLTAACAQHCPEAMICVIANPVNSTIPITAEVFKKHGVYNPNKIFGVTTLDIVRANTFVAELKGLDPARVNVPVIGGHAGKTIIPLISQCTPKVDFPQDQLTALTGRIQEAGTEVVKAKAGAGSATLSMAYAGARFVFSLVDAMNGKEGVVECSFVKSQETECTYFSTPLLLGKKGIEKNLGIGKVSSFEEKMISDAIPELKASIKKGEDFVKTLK", "assay": "Inhibition of malate dehydrogenase (unknown origin) assessed as time to reach 90% inhibition pretreated with 50 mM KPi for 15 mins followed by nicotinamide adenine dinucleotide addition measured every 150 sec by spectrophotometric method", "conditions": "dose 5.0 mM, in the assay text read “5 mM KPi” for “50 mM KPi”", "summary_of_the_method": "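Porcine heart MDH mixed with colloidal aggregator in 50 mM KPi pH 7 at room temperature, incubated 30 s–15 min. Reaction started with 200 μM NADH and 200 μM oxaloacetic acid, followed at 340 nm for 150 s. Initial rate relative to an aggregator-free control gives % activity. T90 is the incubation time to 10% activity.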"}, "Bacteria [9]": {"system": "Bacteria", "assay": "Inhibition of bacterial AmpC beta-lactamase preincubated for 30 sec in absence of preloaded MDH relative to control", "conditions": "concentration not given here", "summary_of_the_method": "(§2)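 AmpC activity with 70 μM CENTA, read at 405 nm for 150 s, in 50 mM KPi pH 7 at room temperature. For preloading, the aggregator was incubated 5 min with MDH before AmpC was added and incubated for varying times. % activity is relative to an aggregator-free rate control. T90 is the time to 10% activity.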"}, "Bacteria [10]": {"system": "Bacteria", "assay": "Inhibition of bacterial AmpC beta-lactamase preincubated for 30 sec in presence of preloaded MDH relative to control", "conditions": "concentration not given here", "summary_of_the_method": "as §2"}, "[11]": {"target": "T1, Malate dehydrogenase, mitochondrial (Homo sapiens)", "assay": "Inhibition of preloaded MDH (unknown origin) preincubated for 30 sec in absence of preloaded AmpC", "summary_of_the_method": "(§3)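 Porcine heart MDH assay: 200 μM nicotinamide adenine dinucleotide plus 200 μM oxaloacetate, read at 340 nm for 150 s, in 50 mM KPi pH 7 at room temperature. For preloading, the aggregator was first incubated 5 min with AmpC, then MDH was added and incubated for varying times. % activity is relative to an aggregator-free control.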"}, "[12]": {"target": "T1, Malate dehydrogenase, mitochondrial (Homo sapiens)", "assay": "Inhibition of preloaded MDH (unknown origin) preincubated for 30 sec in presence of preloaded AmpC", "summary_of_the_method": "as §3"}, "Bacteria [13]": {"system": "Bacteria", "assay": "Inhibition of bacterial AmpC beta-lactamase assessed as time reach to 90% inhibition in absence of preloaded MDH", "summary_of_the_method": "as §2"}, "Bacteria [14]": {"system": "Bacteria", "assay": "Inhibition of bacterial AmpC beta-lactamase assessed as time reach to 90% inhibition in presence of preloaded MDH", "summary_of_the_method": "as §2"}, "Escherichia coli": {"system": "Escherichia coli", "assay": "Inhibition of Escherichia coli beta galactosidase using ortho-nitrophenyl-beta-galactoside as substrate", "summary_of_the_method": "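E. coli β-galactosidase (overproducer) mixed with colloidal aggregator in 50 mM KPi pH 7, incubated 30 s–15 min at room temperature; reaction started with 300 μM ortho-nitrophenyl-β-galactoside and followed at 320 nm for 150 s. Initial rate divided by that of an aggregator-free control gives % activity.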"}}, "note": "Calls of active or inactive are those of the source. No cut-off for these calls is given here.", "data": [{"smiles": "CNC(=O)c1cc(Oc2ccc(NC(=O)Nc3ccc(Cl)c(C(F)(F)F)c3)cc2)ccn1", "values": [{"measurement": "inhibition", "setting": "Bacteria [1]", "result": 100, "unit": "%"}, {"measurement": "inhibition", "setting": "Bacteria [2]", "result": 80, "unit": "%"}, {"measurement": "inhibition", "setting": "Bacteria [3]", "result": 40, "unit": "%"}, {"measurement": "inhibition", "setting": "Bacteria [4]", "result": 67, "unit": "%"}, {"measurement": "inhibition", "setting": "Bacteria [5]", "result": 100, "unit": "%"}, {"measurement": "inhibition", "setting": "Bacteria [6]", "result": 40, "unit": "%"}, {"measurement": "Activity", "setting": "Bacteria [7]", "result": 20, "unit": "%"}, {"measurement": "TIME", "setting": "[8]", "result": "> 0.25", "unit": "h"}, {"measurement": "inhibition", "setting": "Bacteria [9]", "result": 80, "unit": "%"}, {"measurement": "inhibition", "setting": "Bacteria [10]", "result": 45, "unit": "%"}, {"measurement": "inhibition", "setting": "[11]", "result": "Active"}, {"measurement": "inhibition", "setting": "[12]", "result": "Active"}, {"measurement": "TIME", "setting": "Bacteria [13]", "result": 0.0167, "unit": "h"}, {"measurement": "TIME", "setting": "Bacteria [14]", "result": 0.0833, "unit": "h"}, {"measurement": "inhibition", "setting": "Escherichia coli", "result": "Active"}]}]}
